Data taken from ChEMBL document CHEMBL2321751, “Optimization of chloronitrobenzamides (CNBs) as therapeutic leads for human African trypanosomiasis (HAT)” (J Med Chem, 2013).
Converted amounts (≈) assume the structure as drawn.

Experiments:
[1] = test system: Trypanosoma brucei rhodesiense; experiment: Antitrypanosomal activity against bloodstream forms of wild type Trypanosoma brucei rhodesiense STIB900 after 70 hrs by Alamar Blue assay; type: functional, organism-based; conditions: STIB900, 70 h
How it was run: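 T. b. rhodesiense STIB 900 was cultured in MEM with Earle's salts and Baltz supplements (0.2 mM 2-mercaptoethanol, 1 mM Na-pyruvate, 0.5 mM hypoxanthine, 15% heat-inactivated horse serum). 2000 bloodstream forms per well were exposed to serial drug dilutions for 70 h at 37 °C in humidified 5% CO2. Resazurin followed for 2–4 h, read by fluorescence (ex 536/em 588 nm). IC50 came from sigmoidal curves by linear regression.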

[2] = test system: Trypanosoma brucei gambiense; experiment: Antitrypanosomal activity against Trypanosoma brucei gambiense STIB930 after 70 hrs by Alamar Blue assay; type: functional, organism-based; conditions: STIB930, 70 h
How it was run: (§1)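 T. b. gambiense strains were grown in HMI-9 with 15% heat-inactivated FBS and 5% human serum. 10000 trypanosomes per well were seeded into serial drug dilutions and held 70 h at 37 °C in humidified 5% CO2. Resazurin was then added for a further 4–6 h, and fluorescence was read (ex 536/em 588 nm). IC50 was taken by linear regression from sigmoidal dose-inhibition curves.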

[3] = Half life in mouse liver microsomes; type: ADME, Microsome
How it was run: (§2)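 Liver microsomes (human: pooled from 200 mixed-gender donors; mouse: female […]) were diluted in 0.1 M potassium phosphate, pH 7.4, with EDTA, then spiked from a 2 mM DMSO/acetonitrile compound stock. Reactions were started with cofactor solutions A+B and kept at 37 °C with shaking. Samples at 0, 0.5, 1, 2 and 4 h were quenched with cold methanol containing 10 μM warfarin and analysed by UPLC-MS (SIR). k = −2.303 × slope of log peak-area ratio versus time; t1/2 = 0.693/k.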

[4] = test system: HEK293; experiment: Cytotoxicity against HEK293 cells after 72 hrs by Cell Titre Glo assay; type: cell-based; conditions: Homo sapiens, HEK293, 72 h
How it was run: (§3)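 Human cells grown to 80% confluence were plated in 384-well format and received compound dilutions by pin tool. After 72 h at 37 °C in 5% CO2, viability was measured by CellTiter-Glo luminescence.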

[5] = test system: Trypanosoma brucei brucei; experiment: Antitrypanosomal activity against Trypanosoma brucei brucei 221 after 48 hrs by Cell Titre Glo assay; type: functional, organism-based; conditions: Trypanosoma brucei, 221, 48 h
How it was run: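 Bloodstream-form parasites grown in HMI-9 with 10% heat-inactivated FBS, 10% Serum Plus and penicillin/streptomycin at 37 °C, 5% CO₂, to 1 × 10⁶ cells/mL. Diluted to 1 × 10⁴ cells/mL, then dosed with a DMSO dilution series by pin transfer. Incubated 48 h at 37 °C, 5% CO₂. Viability read by CellTiter-Glo luminescence. EC₅₀ from a variable-slope sigmoidal fit. Mean of six replicates, errors as 95% CI.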

[6] = Kinetic solubility of the compound in PBS buffer at pH 7.4 after 18 hrs by UV spectrophotometric analysis; type: physicochemical; conditions: for Kinetic_solubility: buffer, pH 7.4, 18 h, BLD = below limit of detection; for solubility kinetic at 18 h: PBS buffer, pH 7.4, read-out: Kinetic_solubility
How it was run: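 Compound from a 10 mM stock was added to PBS pH 7.4 and left 18 h at room temperature. The suspension was filtered, and the filtrate was mixed 1:1 with 1-propanol. Solubility was derived from UV spectrum AUC (250–500 nm) relative to a 1-propanol/PBS reference. Run in triplicate.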

[7] = test system: Raji; experiment: Cytotoxicity against human Raji cells after 72 hrs by Cell Titre Glo assay; type: cell-based; how it was run: as §3
[8] = test system: HepG2; experiment: Cytotoxicity against human HepG2 cells after 72 hrs by Cell Titre Glo assay; type: cell-based; conditions: HepG2, 72 h; how it was run: as §3
[9] = Half life in human liver microsomes; type: ADME, Microsome; how it was run: as §2
[10] = test system: BJ; experiment: Cytotoxicity against human BJ cells after 72 hrs by Cell Titre Glo assay; type: cell-based; how it was run: as §3
[11] = Permeability of the compound at pH 7.4 by PAMPA; type: ADME; conditions: PAMPA, read-out: permeability
How it was run: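 Compound (10 mM DMSO stock) was diluted in system solution buffer pH 7.4 and placed in the donor chamber of a PAMPA sandwich whose membrane was coated with GIT lipid. Acceptor buffer filled the acceptor chamber, and the assembly was stirred for 30 min. Donor and acceptor UV spectra (250–500 nm) were compared with a reference to give the permeability coefficient. Run in triplicate.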

[12] = Permeability of the compound at pH 3.0 by PAMPA; type: ADME; conditions: read-out: permeability
[13] = Kinetic solubility of the compound in PBS buffer at pH 3.0 after 18 hrs by UV spectrophotometric analysis; type: physicochemical; conditions: read-out: Kinetic_solubility
[14] = test system: Trypanosoma brucei gambiense; experiment: Antitrypanosomal activity against Trypanosoma brucei gambiense DAL 898R after 70 hrs by Alamar Blue assay; type: functional, organism-based; how it was run: as §1
[15] = test system: Trypanosoma brucei gambiense; experiment: Antitrypanosomal activity against Trypanosoma brucei gambiense KO48 after 70 hrs by Alamar Blue assay; type: functional, organism-based; conditions: KO48, 70 h; how it was run: as §1

Compound	EC50 [1] [nM]	EC50 [2] [nM]	half-life [3] [h]	EC50 [4] [nM]	EC50 [5] [nM]	Kinetic_solubility [6]	EC50 [7] [nM]	EC50 [8] [nM]	half-life [9] [h]	EC50 [10] [nM]	Papp [11] [×10⁻⁶ cm/s]	Papp [12] [×10⁻⁶ cm/s]	solubility kinetic at 18 h [6] [µM]	solubility kinetic at 18 h [13] [µM]	EC50 [14] [nM]	EC50 [15] [nM]
Cc1ccc(-c2nc3ccccc3s2)cc1NC(=O)c1cc([N+](=O)[O-])ccc1Cl	13	36	> 4	> 14000	6	BLD	> 14000	> 14000	> 4	> 14000	41					
Cc1ccc(-c2nc3ccccc3s2)cc1NC(=O)c1cc([N+](=O)[O-])c(N2CCNCC2)cc1Cl	7	2	> 4	> 25000			> 25000	> 25000	> 4	14500	4	0.6	0.08 (≈ 0.0406 µg/mL)	1.15 (≈ 0.584 µg/mL)		
CN1CCN(c2cc(Cl)c(C(=O)Nc3cccc(-c4nc5ccccc5s4)c3)cc2[N+](=O)[O-])CC1	210	160	0.81	14200	110	BLD	14500	8600	3.3	> 25000	366	108		46 (≈ 23.4 µg/mL)		
O=C(Nc1cccc(-c2nc3ccccc3s2)c1)c1cc([N+](=O)[O-])c(N2CCNCC2)cc1Cl				12700	190		> 25000	5300		> 25000	276	< 1	0.72 (≈ 0.356 µg/mL)	0.98 (≈ 0.484 µg/mL)		
O=C(Nc1cccc(-c2nc3ccccc3s2)c1)c1cc([N+](=O)[O-])c(N2CCOCC2)cc1Cl				> 25000	220		> 25000	> 25000		> 25000	18	106	0.37 (≈ 0.183 µg/mL)	0.07 (≈ 0.0346 µg/mL)		
Cc1ccc(-c2nc3ccccc3s2)cc1NC(=O)c1cc([N+](=O)[O-])c(N2CCN(C)CC2)cc1Cl	11	1	1.3	> 25000	41		> 25000	> 25000	1.6	> 25000	74	60	0.7 (≈ 0.365 µg/mL)	0.56 (≈ 0.292 µg/mL)		
O=C(Nc1cccc(-c2nc3ccccc3s2)c1)c1cc([N+](=O)[O-])ccc1Cl	160	110	0.18	> 27000	190		> 27000	> 25000	1	> 27000	12	51	0.58 (≈ 0.238 µg/mL)	0.51 (≈ 0.209 µg/mL)	200	170
